PGC1a acetyl inh = inhibitors of PGC1a acetylation signal, primary screen, cell-based, U2OS, AlphaScreen, inhibitor mode. AlphaScreen anti-acetyl-lysine; with virally co-expressed GCN5 acetyltransferase. inhibition, % at 15.6 µM. 0.17% of 350,000 active;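 active = every replicate shows inhibition of at least 40%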;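 note: 0% = neutral control wells and 100% = positive control wells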
PAX8 inh HTS = inhibitors of PAX8-driven TPO luciferase reporter, primary screen, RMG-I cells, single concentration; 1.2% of 360,000 active; inhibition, % at 12.6 µM; AID 652154, 2013; SteadyGlo, 24 h;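 active = mean replicate inhibition at least 60% with every replicate also reaching 60%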;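 note: luciferase light reporting Pax8 driven TPO promoter activity; plate controls were median of neutral control wells for no effect and mitoxantrone controls for full effect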
HIV Env fusion = inhibitors of HIV-1 Env-driven cell-cell fusion, primary screen, HeLa-JRFL effector, CEM21 target cells, luciferase | AID 651610, 2012 | 1.1% of 360,000 active | inhibition, % at 12.3 µM;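 active = mean replicate inhibition score of at least 50 and every replicate individually at or above 50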;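 note: 0% = plate neutral controls and 100% = maraviroc near 300 nM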
FGF22 binding = binders of human FGF22 protein, primary screen, FGF22 synaptogenesis inhibitor project, biophysical, thermal shift, single point; Fibroblast growth factor 22 (Homo sapiens), Q9HCT0; recombinant FGF22 thermal shift, SYPRO orange fluorescence; percent of sucrose octasulfate shift, DMSO zero; activity (Tm shift, normalised), % at 9.99 µM; 1.5% of 340,000 active; AID 651658, 2012;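 active = mean Tm shift, scaled 0 neutral to 100 positive control, at about 1.3% or above, every replicate too, limit read from the data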
Target sequence (Q9HCT0 whole entry, looked up): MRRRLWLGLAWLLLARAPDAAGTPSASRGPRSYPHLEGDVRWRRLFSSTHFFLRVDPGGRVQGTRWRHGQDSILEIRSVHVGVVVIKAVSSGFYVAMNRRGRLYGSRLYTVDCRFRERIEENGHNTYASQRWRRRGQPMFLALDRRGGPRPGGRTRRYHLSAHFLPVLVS
EWS-Fli inh = EWS/Fli-driven NR0B1 reporter inhibitors, primary screen, A673 cells, NR0B1 luciferase, luminescence, MLPCN library; viability-normalised; inhibition, % at 12.6 µM; 0.67% of 350,000 active; AID 651661, 2012;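 active = mean inhibition of at least 50% after viability correction, with every replicate also passing that limit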;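 note: firefly luciferase signal divided by Alamar Blue viability fluorescence both relative to DMSO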
FN deposition inh = inhibitors of fibronectin matrix deposition, primary screen, AH1F cells, Alexa488-fibronectin fluorescence, plate reader. AH1F fibroblasts, overnight. inhibition, % at 12.6 µM. 0.086% of 350,000 active. AID 743247, 2014;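 active = mean inhibition across replicates of 30% or more, regardless of how many single replicates reach that level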;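 note: positive control wells lacked labelled fibronectin entirely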
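Schedule: 1 h cell adhesion before compound, then overnight fibronectin incubation; test system: AH1F fibroblast monolayer depositing Alexa488-labelled fibronectin into matrix; quantity: 10000 AH1F cells per well; probe or stimulus: fluorescent fibronectin at 24 nM final; signal: fluorescence, ex 485 nm, em 525 nm; evaluation: percent inhibition as loss of matrix-bound fibronectin fluorescence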
* marks the source's active call; other numbers are inactive results; [ ] = dose if it differs, or a comment. Most compounds without a hit are left out; they make up all but 3.1% or so of the library.

What do the screens show for `CN1c2ccc(-c3ccc(C#N)cc3)cc2[C@@H]2[C@@H](CCN2C(=O)NC2CCCCC2)[C@@H]1CO`?
PGC1a acetyl inh: 1; PAX8 inh HTS: 88*; HIV Env fusion: -8[16.7 µM]; EWS-Fli inh: 1; FN deposition inh: 2

Results for C[C@H]1CN([C@@H](C)CO)C(=O)CCCn2nncc2CO[C@H]1CN(C)C(=O)Nc1ccccc1 ?
PGC1a acetyl inh: -11; PAX8 inh HTS: 9; HIV Env fusion: 16; FGF22 binding: 0; EWS-Fli inh: 9; FN deposition inh: -8

What do the screens show for `CNC(=O)C1CCC(=O)N1Cc1ccccc1Cl` (stereo unspecified)?
PGC1a acetyl inh: -4; HIV Env fusion: -11; FN deposition inh: 0

What do the screens show for `Cc1ccccc1-c1nc(S(=O)(=O)c2ccccc2)c(NCCN2CCOCC2)o1`?
PGC1a acetyl inh: 4; PAX8 inh HTS: 43; HIV Env fusion: 59*; FGF22 binding: 0; EWS-Fli inh: 8; FN deposition inh: 0

What do the screens show for `C[C@H](NC(=O)[C@H]1[C@H](CO)[C@H]2Cn3c(cccc3=O)[C@@H]1N2C(=O)C1CC1)c1ccccc1`?
FGF22 binding: 0; EWS-Fli inh: 4

Results for C[C@@H]1CCCCO[C@H](CN(C)Cc2ccc(C(F)(F)F)cc2)[C@H](C)CN([C@@H](C)CO)C(=O)c2cc(NS(=O)(=O)c3ccc(F)cc3)ccc2O1 ?
PGC1a acetyl inh: -10; PAX8 inh HTS: 83*; HIV Env fusion: inconclusive; FGF22 binding: 1; EWS-Fli inh: 4; FN deposition inh: -2

Results for O=C(Nc1ccn(Cc2ccccc2F)n1)c1ccc(COc2ccc(Br)cc2)cc1 ?
PGC1a acetyl inh: -7; HIV Env fusion: 87*; FN deposition inh: 21

How did Cc1ccc(P(=O)(c2ccc(C)cc2)[C@@H](NC(c2ccccc2)c2ccccc2)c2ccccc2)cc1 do in these assays?
PAX8 inh HTS: 29; HIV Env fusion: -27; FGF22 binding: 0; EWS-Fli inh: 32; FN deposition inh: -7

How did COc1ccc(S(=O)(=O)Nc2ccc3c(c2)C(=O)N([C@H](C)CO)C[C@H](C)[C@@H](CN(C)Cc2ccc(C(F)(F)F)cc2)OCCCC[C@@H](C)O3)cc1 do in these assays?
PGC1a acetyl inh: 2; PAX8 inh HTS: 29; HIV Env fusion: -5[16.7 µM]; FGF22 binding: 0; EWS-Fli inh: 5; FN deposition inh: -11

Results for Cc1cc2ncn(S(=O)(=O)N3CCCCC3)c2cc1C ?
PGC1a acetyl inh: -6; HIV Env fusion: 83*; FN deposition inh: 1

How did FC(F)(F)c1cc(-c2ccccc2)nc(NCc2cccnc2)n1 do in these assays?
PGC1a acetyl inh: -20; HIV Env fusion: -70; FN deposition inh: active

Results for C=CCN1C(=O)[C@]2(O[C@H](CCn3cc(CCO)nn3)[C@@H]([Si](C)(C)c3ccc(OC)cc3)[C@@H]2C)c2cc(N3C(=O)c4cccc5cccc3c45)ccc21 ?
PAX8 inh HTS: 97*; HIV Env fusion: 70*[16.7 µM]; FGF22 binding: 0; EWS-Fli inh: 36

Results for Cc1ccc(S(=O)(=O)N(C)C[C@@H]2Oc3cc(C#CC4CCCC4)ccc3S(=O)(=O)N([C@H](C)CO)C[C@H]2C)cc1 ?
PGC1a acetyl inh: -6; HIV Env fusion: 58*[16.7 µM]; FGF22 binding: 0; EWS-Fli inh: 38; FN deposition inh: 7

What do the screens show for `COc1ccc(OC)c(N(CCN2C(=O)c3ccccc3C2=O)C(=O)CCl)c1`?
PGC1a acetyl inh: 23; PAX8 inh HTS: 104*; HIV Env fusion: -16; FGF22 binding: 0; EWS-Fli inh: inconclusive; FN deposition inh: 11

Results for c1cc2cc(CNc3nc(NCC4CC4)nc4ccsc34)ccc2o1 ?
PAX8 inh HTS: 27; HIV Env fusion: 80*; FGF22 binding: 0; EWS-Fli inh: 31; FN deposition inh: 6

How did C[C@H](CO)N1C[C@H](C)[C@H](CN(C)C(=O)CN(C)C)Oc2cc(C#Cc3ccc(F)cc3)ccc2S1(=O)=O do in these assays?
PGC1a acetyl inh: -21; HIV Env fusion: -7[16.7 µM]; FGF22 binding: -1; EWS-Fli inh: 58*; FN deposition inh: 5

How did C[C@@H]1CN([C@@H](C)CO)C(=O)c2cc(NC(=O)NC3CCCCC3)ccc2O[C@@H](C)CCCCO[C@H]1CN(C)C(=O)c1ccccc1 do in these assays?
PGC1a acetyl inh: -6; PAX8 inh HTS: -30; HIV Env fusion: 30[16.7 µM]; FGF22 binding: 0; EWS-Fli inh: 0; FN deposition inh: -4

What do the screens show for `CCc1ccc(NC(=O)CSCc2nc(N)nc(Nc3ccccc3CC)n2)cc1`?
PGC1a acetyl inh: -2; PAX8 inh HTS: 12; HIV Env fusion: 61*; FN deposition inh: 2

What do the screens show for `Oc1ccc(N=Cc2ccc(O)c(O)c2)cc1`?
PGC1a acetyl inh: 1

How did Cc1ccc(-c2ccc(=O)n(CCC(=O)N3CCN(Cc4ccccc4)CC3)n2)cc1 do in these assays?
PGC1a acetyl inh: -1; PAX8 inh HTS: 14; HIV Env fusion: 3; FGF22 binding: 0; EWS-Fli inh: 3; FN deposition inh: -9

What do the screens show for `C[C@H](CO)N1C[C@H](C)[C@H](CN(C)Cc2ccc3c(c2)OCO3)OCCCC[C@H](C)Oc2ccc(NS(=O)(=O)c3cccs3)cc2C1=O`?
PGC1a acetyl inh: -5; PAX8 inh HTS: 19; HIV Env fusion: 4[16.7 µM]; FGF22 binding: 0; EWS-Fli inh: 5

Results for Fc1ccc(-c2csc3ncnc(N4CCc5ccccc5C4)c23)cc1 ?
PAX8 inh HTS: 70*; FGF22 binding: 0; EWS-Fli inh: 8; FN deposition inh: -5

Results for COc1ccc2c3c([nH]c2c1)[C@H](CO)N(C(=O)c1ccncc1)CC31CCN(C(=O)CC2CC2)CC1 ?
PGC1a acetyl inh: -1; PAX8 inh HTS: -8; FGF22 binding: 0; EWS-Fli inh: -9

How did C[C@H](CO)N1C[C@H](C)[C@H](CN(C)S(=O)(=O)c2ccc(F)cc2)Oc2ccc(NS(=O)(=O)c3cccs3)cc2C1=O do in these assays?
PGC1a acetyl inh: -9; HIV Env fusion: 14[16.7 µM]; FGF22 binding: 0; EWS-Fli inh: -2

What do the screens show for `COc1cccc(CNC(=O)C[C@@H]2CC[C@H]3[C@H](COc4ccc(NC(C)=O)cc4C(=O)N3C)O2)c1`?
PGC1a acetyl inh: 12; PAX8 inh HTS: -5; HIV Env fusion: -27[16.7 µM]; FGF22 binding: 0; EWS-Fli inh: -3; FN deposition inh: -16

What do the screens show for `O=C(NCc1ccncc1)C12CC3CC(CC(Cl)(C3)C1)C2`?
PAX8 inh HTS: 7; HIV Env fusion: 14; FGF22 binding: 0; EWS-Fli inh: 2; FN deposition inh: -8

High-throughput results as filed in PubChem.
